Results on 40 compounds are retold here after PubChem BioAssay AID504775 (Broad Institute, 2011).

Molecules are shown by their SMILES. In all, about 320,000 compounds went through this assay and about 310 (0.097%) were called active. This is one part of a sample in which actives are shown more often than they occur. Values without a mark were called inactive.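 Rule for the calls: active = mean replicate activation of at least 60% and every replicate at or above 60%; inconclusive = mean or all-replicate condition met, but not both; inactive = mean below 60% and not all replicates reaching 60%.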

The test in a line: activators of SR-BI mediated DiI-HDL uptake, primary screen, ldlA[mSR-BI] CHO cells, DiI fluorescence (AID 504775).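 Note: 0% = median plate neutral-control signal and 100% = twice that signal.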 The following applies: 3 h, at 12.5 µM, active compounds read high, 100 = double the neutral-control signal. The gist of the method:
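Material: SR-BI-overexpressing, LDLR-lacking CHO cells | Dosing: Single compound concentration, delivered by pin transfer | Probe or stimulus: Labelled HDL, 10 µg/mL | Signal: Bottom-read cell fluorescence after medium removal, ex 550/em 595 nm | Schedule: 3 h, 37 °C | Evaluation: HDL uptake via cellular fluorescence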
With `C#CCOCCOCCOCCNc1nc(N2CCN(C(=O)Cn3cc(CCO)nn3)CC2)nc(N2CCN(C(=O)Cn3cc(CCCN=C(N)N)nn3)CC2)n1`, the activation is 17.5%.
With `COC1=CC(=O)OC(C)(c2ccccc2)C1` (stereo not given), the activation is -8.07%.
As for `COC(=O)C1CC2=C(CC(C)(C)CC2=O)N(c2ccccc2)C1=O` (stereo not given), the activation was 15.5%.
The figure for `Cc1sc(NC(=O)C2=COCCO2)c(C#N)c1C` is 172% (active).
As to `CCOC(=O)c1c(C)[nH]c(C(=O)OCC(=O)N2CCCC2=O)c1C`, the activation is 24.7%.
With `C/C(=N\Nc1ccc(Cl)nn1)c1ccccc1O`, the activation is 7.73%.
Take `COc1ccc(Cn2cc(CN3CCS(=O)(=O)N(Cc4ccc(-c5cccc(Cl)c5)cc4)C(C)C3=O)nn2)cc1` (stereo not given): the activation was -34.7%.
The figure for `CC(=O)OC1CCC2C3CCC4=C(CC(F)C(=O)C4)C3CCC12C` (stereo not given) is -3.99%.
As for `NS(=O)(=O)c1ccc(CCNC(=O)c2ccc(Cl)c(S(=O)(=O)N3CCCCCC3)c2)cc1`, the activation is -32.8%.
Regarding `CCCOc1ccccc1C(=O)NCCCC(=O)O`, the activation was 21.5%.
`CC1=CC(C)(C)Nc2ccc(OC(=O)C(Cc3ccccc3)N3C(=O)C4CCCCC4C3=O)cc21` (stereo not given): the activation was 62.9% (active).
On to `CCCCN1CC(CO)Oc2cccc(F)c2S1(=O)=O` (stereo not given), for which the activation is 10.7%.
Take `Cc1cc([N+](=O)[O-])ccc1NS(=O)(=O)c1ccccc1`: the activation is 11.2%.
Take `COc1ccc(S(=O)(=O)N2CCC(C(=O)N3CCc4ccccc4C3)CC2)cc1OC`: the activation was 4.32%.
Turning to `COc1ccc(/C=C/C(=O)OCC(=O)N2CCN(S(=O)(=O)c3ccc(C)cc3C)CC2)cc1OC`, the activation is -71.9%.
For the compound `COc1ccc(CC(=O)N[C@@H]2c3cc(OC)c(OC)cc3C[C@H]2OCc2ccccc2)cc1`, the activation was -26.8%.
`O=C(NN=Cc1ccccc1O)NN=Cc1ccccc1O`: the activation is -79.8%.
With `NC(=NC(=O)c1ccccc1)N1CCOCC1`, the activation is 1.4%.
For the compound `CCOC(=O)C1CCCN(C(=O)C2CCN(S(=O)(=O)c3ccc(Cl)c(C(F)(F)F)c3)CC2)C1` (stereo not given), the activation was 22.7%.
The result for `COC1=NC2=NCCN2C(OC)=N1` reads 7.98%; that for `CC/C(=C(/c1ccccc1)c1ccc(OCC[N+](C)(C)C)cc1)c1ccccc1`, 44.1%.
Consider `O=C(NNS(=O)(=O)c1ccc([N+](=O)[O-])cc1)C1CCCCC1`, for which the activation is 62.5% (active).
Consider `O=C(NN=CC=Cc1ccccc1)C(O)C(O)C(=O)NN=CC=Cc1ccccc1` (stereo not given), for which the activation is -3.92%.
With `O=C(NNC(=O)c1ccccc1O)c1ccccc1O`, the activation was -124%.
In the case of `Cc1cc(C)c(C=NNc2nc3c([nH]2)c(=O)n(C)c(=O)n3C)c(C)c1`, the activation is 12.4%.
Regarding `NC(=O)C1(Nc2ccc([N+](=O)[O-])cc2)CCCC1`, the activation was -13.2%.
Take `O=C(CCCCCCCC(=O)N1CCCCC1)N1CCCCC1`: the activation was 7.36%.
As for `CC(C)(C)C(=O)Nc1cccc(-c2ccc[nH]2)n1`, the activation was 5.41%.
Consider `O=[N+]([O-])c1ccc(NS(=O)(=O)c2ccccc2)c(Cl)c1`, for which the activation was 84.4% (active).
Consider `CC(C)=CCc1ccc(O)c(=O)cc1C(C)C`, for which the activation is -12.4%.
For `CCCCNC1(C#N)CCN(Cc2ccccc2)CC1`, the activation was 2.1%.
As for `N=C1c2ccccc2-c2ccccc21`, the activation is 9.24%.
The figure for `O=C(Cc1ccccc1)NNS(=O)(=O)c1ccc([N+](=O)[O-])cc1` is -11.7%.
`COc1ccc(CCNC(=O)c2ccc(NC(=O)CC3SC(N4CCCCC4)=NC3=O)cc2)cc1OC` (stereo not given): the activation was -66.6%.
Regarding `CC1CCC(NC(=O)CN(C)S(=O)(=O)c2ccc3c(c2)c(=O)n(C)c(=O)n3C)CC1` (stereo not given), the activation is 246% (active).
On to `O=C(COC(=O)c1ccc(O)cc1O)NC(=O)c1ccccc1`, for which the activation is 38.7%.
Consider `C=CC(=O)Nc1ccc(Nc2ccnc(Nc3ccc(N4CCN(C)CC4)cc3)n2)cc1`, for which the activation was -5.16%.
Consider `CC1=CC(=NNS(=O)(=O)c2ccc([N+](=O)[O-])cc2)CC(C)(C)C1`, for which the activation is 27.7%.
Consider `COc1ccc(CNC(=O)COC(=O)C2=Cc3ccccc3OC2)cc1`, for which the activation is 3.54%.
With `CCCCC(=O)NC(c1ccc(OC)c(OC)c1)c1ccc2cccnc2c1O` (stereo not given), the activation is -3.38%.
